{"source": "ChEMBL document CHEMBL5678806", "about": "“NMS-P937, an orally available, specific small-molecule polo-like kinase 1 inhibitor with antitumor activity in solid and hematologic malignancies” (Mol Cancer Ther, 2012)", "key": {"[1]": {"system": "MIA PaCa-2", "assay": "Antiproliferative activity against human MIA PaCa-2 cells assessed as inhibition of cell growth incubated for 72 hrs by cell-titer glo assay", "format": "functional, cell-based", "conditions": "MIA PaCa-2, 72 h", "how_it_was_run": "(§1)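 Cells from ATCC or ECACC, kept in supplier-recommended medium with 1% penicillin-streptomycin at 37°C, 5% CO₂. Seeded at 10,000–30,000/cm² (adherent) or 100,000/mL (nonadherent) in medium with 10% fetal calf serum. Dosed after 24 h in duplicate with serial dilutions. Viable cells read by CellTiter-Glo 72 h later. IC50 from sigmoidal fit. At least two independent experiments.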"}, "[2]": {"system": "NCI-H2170", "assay": "Antiproliferative activity against human NCI-H2170 cells assessed as inhibition of cell growth incubated for 72 hrs by cell-titer glo assay", "format": "functional, cell-based", "conditions": "NCI-H2170, 72 h", "how_it_was_run": "as §1"}, "[3]": {"assay": "Antiproliferative activity against human Lovo/DX cells assessed as inhibition of cell growth incubated for 72 hrs by cell-titer glo assay", "format": "functional, cell-based", "how_it_was_run": "(§2)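 Cells seeded at 10,000–30,000/cm² (adherent) or 100,000/mL (nonadherent) in medium with 10% fetal calf serum; after 24 h, treated in duplicate with serial dilutions for 72 h. Viable cell number read by CellTiter-Glo luminescence; IC50 from sigmoidal fit; at least two independent experiments.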"}, "[4]": {"target": "Inhibitor of nuclear factor kappa-B kinase subunit beta (Homo sapiens) (UniProt O14920)", "assay": "Inhibition of N-terminal His6 tagged recombinant full-length human IKKbeta expressed in baculovirus infected Sf21 cells assessed as residual activity at 1 uM relative to control"}, "[5]": {"system": "CAL-51", "assay": "Antiproliferative activity against human CAL-51 cells assessed as inhibition of cell growth incubated for 72 hrs by cell-titer glo assay", "format": "functional, cell-based", "conditions": "CAL-51, 72 h", "how_it_was_run": "(§3)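 Cells seeded 10,000–30,000/cm² (adherent) or 100,000/mL (suspension) in medium with 10% fetal calf serum; after 24 h treated in duplicate with serial dilutions for 72 h. Viable cells read by CellTiter-Glo luminescence; IC50 from sigmoidal fit; at least two independent experiments.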"}, "[6]": {"target": "MAP kinase-interacting serine/threonine-protein kinase 2 (Homo sapiens, UniProt Q9HBH9)", "sequence (Q9HBH9 whole entry)": "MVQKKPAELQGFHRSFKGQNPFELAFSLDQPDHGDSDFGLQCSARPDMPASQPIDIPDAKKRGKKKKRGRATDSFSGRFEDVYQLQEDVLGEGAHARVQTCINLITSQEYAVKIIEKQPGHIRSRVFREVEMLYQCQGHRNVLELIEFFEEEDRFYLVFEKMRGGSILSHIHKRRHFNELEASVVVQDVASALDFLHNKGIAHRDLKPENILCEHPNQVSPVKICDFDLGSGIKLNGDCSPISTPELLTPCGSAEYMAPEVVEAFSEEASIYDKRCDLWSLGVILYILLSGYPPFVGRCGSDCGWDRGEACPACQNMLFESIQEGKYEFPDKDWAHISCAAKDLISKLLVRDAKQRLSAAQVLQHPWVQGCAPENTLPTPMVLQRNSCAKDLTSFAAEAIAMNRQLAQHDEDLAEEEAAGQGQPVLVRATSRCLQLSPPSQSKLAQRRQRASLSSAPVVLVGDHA", "assay": "Inhibition of MNK2 (unknown origin) in presence of [gamma-33P]ATP"}, "[7]": {"target": "Rho-associated protein kinase 1 (Homo sapiens) (UniProt Q13464)", "sequence (Q13464 2-1354 limits assumed)": "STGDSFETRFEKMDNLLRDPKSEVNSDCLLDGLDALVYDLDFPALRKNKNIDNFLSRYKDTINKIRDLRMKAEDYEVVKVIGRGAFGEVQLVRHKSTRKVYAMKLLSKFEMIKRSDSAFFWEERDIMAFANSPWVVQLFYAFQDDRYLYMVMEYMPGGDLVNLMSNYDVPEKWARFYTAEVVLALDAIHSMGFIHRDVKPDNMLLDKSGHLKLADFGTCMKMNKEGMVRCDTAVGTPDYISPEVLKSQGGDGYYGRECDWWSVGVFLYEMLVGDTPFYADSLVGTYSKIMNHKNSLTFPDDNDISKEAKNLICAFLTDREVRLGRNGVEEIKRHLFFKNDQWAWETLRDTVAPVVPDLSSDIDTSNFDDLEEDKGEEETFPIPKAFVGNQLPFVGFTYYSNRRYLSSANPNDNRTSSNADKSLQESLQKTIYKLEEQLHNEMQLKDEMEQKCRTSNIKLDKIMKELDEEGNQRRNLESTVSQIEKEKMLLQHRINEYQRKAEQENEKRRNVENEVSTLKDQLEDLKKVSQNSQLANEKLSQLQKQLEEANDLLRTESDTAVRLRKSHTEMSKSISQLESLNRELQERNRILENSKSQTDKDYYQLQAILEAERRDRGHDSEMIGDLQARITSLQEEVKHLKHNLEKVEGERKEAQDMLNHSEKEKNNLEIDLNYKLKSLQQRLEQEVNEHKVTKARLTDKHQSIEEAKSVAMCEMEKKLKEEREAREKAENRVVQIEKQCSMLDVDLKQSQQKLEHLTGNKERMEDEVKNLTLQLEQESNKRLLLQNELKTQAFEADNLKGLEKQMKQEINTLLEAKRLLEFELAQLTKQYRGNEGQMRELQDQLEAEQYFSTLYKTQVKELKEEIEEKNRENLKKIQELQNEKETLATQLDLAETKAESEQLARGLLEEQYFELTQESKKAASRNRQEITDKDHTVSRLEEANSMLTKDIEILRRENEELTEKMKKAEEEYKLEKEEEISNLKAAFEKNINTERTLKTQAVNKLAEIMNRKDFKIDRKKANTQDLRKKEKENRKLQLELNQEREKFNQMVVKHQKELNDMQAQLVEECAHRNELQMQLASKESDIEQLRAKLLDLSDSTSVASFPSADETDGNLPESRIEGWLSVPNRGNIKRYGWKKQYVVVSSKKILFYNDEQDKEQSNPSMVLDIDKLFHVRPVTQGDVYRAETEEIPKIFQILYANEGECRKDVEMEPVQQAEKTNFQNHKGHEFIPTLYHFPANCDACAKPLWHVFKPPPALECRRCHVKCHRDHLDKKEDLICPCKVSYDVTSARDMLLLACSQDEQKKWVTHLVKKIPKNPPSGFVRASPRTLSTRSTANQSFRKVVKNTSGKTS", "assay": "Inhibition of N-terminal His6-tagged recombinant human ROCK-I (17 to 535 residues) expressed in baculovirus infected Sf21 cells assessed as residual activity at 1 uM relative to control"}, "[8]": {"system": "CAL-12T", "assay": "Antiproliferative activity against human CAL-12T cells assessed as inhibition of cell growth incubated for 72 hrs by cell-titer glo assay", "format": "functional, cell-based", "how_it_was_run": "as §3"}, "[9]": {"assay": "Plasma concentration in nu/nu mouse xenografted with human HL-60 cells at 60 mg/kg, po administered for 10 days relative to control", "format": "ADME, organism-based", "conditions": "time 10 day"}, "[10]": {"target": "Serine/threonine-protein kinase D1 (Homo sapiens) (UniProt Q15139)", "sequence (Q15139 whole entry)": "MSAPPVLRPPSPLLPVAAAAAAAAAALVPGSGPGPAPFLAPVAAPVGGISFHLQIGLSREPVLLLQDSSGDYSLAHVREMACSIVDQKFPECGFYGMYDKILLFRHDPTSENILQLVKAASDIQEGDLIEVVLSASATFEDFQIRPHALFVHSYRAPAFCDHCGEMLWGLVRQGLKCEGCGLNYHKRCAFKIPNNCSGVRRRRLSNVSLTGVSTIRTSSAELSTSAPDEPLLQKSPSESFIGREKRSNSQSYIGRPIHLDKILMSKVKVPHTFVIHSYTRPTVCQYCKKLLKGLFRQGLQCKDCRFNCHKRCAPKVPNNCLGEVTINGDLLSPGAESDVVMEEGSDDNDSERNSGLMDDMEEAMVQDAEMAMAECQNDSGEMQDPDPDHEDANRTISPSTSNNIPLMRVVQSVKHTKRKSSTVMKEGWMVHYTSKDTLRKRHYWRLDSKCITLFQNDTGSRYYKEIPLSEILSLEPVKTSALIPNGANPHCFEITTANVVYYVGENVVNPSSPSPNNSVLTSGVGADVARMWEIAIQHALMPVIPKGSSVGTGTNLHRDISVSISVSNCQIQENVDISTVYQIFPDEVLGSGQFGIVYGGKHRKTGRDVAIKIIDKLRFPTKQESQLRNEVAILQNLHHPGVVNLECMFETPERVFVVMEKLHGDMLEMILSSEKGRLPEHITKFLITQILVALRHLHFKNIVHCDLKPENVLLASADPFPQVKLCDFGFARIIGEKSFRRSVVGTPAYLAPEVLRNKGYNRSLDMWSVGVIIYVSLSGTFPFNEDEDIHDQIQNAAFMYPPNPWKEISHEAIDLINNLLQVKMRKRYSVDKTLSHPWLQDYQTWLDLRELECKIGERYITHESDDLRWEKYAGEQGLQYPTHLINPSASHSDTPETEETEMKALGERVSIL", "assay": "Inhibition of N-terminal His6-tagged recombinant full-length human PKCmu expressed in Sf21 cells assessed as residual activity at 1 uM relative to control"}, "[11]": {"system": "A2780", "assay": "Antitumor activity against human A2780 cells xenografted in nu/nu mouse assessed as tumor growth inhibition at 60 mg/kg, po administered for 10 days", "conditions": "time 10.0 day"}, "[12]": {"target": "BDNF/NT-3 growth factors receptor (Homo sapiens) (UniProt Q16620)", "sequence (Q16620 32-822 limits assumed)": "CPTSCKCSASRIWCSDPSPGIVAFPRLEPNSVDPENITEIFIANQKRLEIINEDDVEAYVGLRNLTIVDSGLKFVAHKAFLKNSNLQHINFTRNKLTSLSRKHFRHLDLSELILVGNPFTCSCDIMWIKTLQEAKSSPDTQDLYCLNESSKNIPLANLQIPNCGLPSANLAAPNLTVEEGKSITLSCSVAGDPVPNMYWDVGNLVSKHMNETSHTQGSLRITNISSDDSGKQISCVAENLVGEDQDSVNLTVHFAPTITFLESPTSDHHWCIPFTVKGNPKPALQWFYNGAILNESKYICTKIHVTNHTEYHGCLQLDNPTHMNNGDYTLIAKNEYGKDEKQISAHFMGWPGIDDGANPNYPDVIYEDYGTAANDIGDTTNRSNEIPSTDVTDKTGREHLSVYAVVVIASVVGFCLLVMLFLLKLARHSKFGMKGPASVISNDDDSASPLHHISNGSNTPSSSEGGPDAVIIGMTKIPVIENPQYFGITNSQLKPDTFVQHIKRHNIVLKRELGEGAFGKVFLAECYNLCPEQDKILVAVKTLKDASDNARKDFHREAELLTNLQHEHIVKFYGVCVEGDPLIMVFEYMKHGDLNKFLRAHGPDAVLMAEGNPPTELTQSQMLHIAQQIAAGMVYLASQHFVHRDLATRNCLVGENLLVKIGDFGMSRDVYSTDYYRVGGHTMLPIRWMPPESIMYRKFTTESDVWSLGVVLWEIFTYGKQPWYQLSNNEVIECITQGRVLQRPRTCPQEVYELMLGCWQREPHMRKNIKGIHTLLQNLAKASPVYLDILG", "assay": "Inhibition of N-terminal His6 tagged recombinant human TrkB (455 to end residues) expressed in baculovirus infected Sf21 cells assessed as residual activity at 1 uM relative to control"}, "[13]": {"target": "Tyrosine-protein kinase SYK (Homo sapiens, UniProt P43405)", "assay": "Inhibition of N-terminal His6-tagged recombinant full-length human Syk expressed in baculovirus infected Sf21 cells assessed as residual activity at 1 uM relative to control"}, "[14]": {"target": "Tyrosine-protein kinase Fgr (Homo sapiens) (UniProt P09769)", "sequence (P09769 2-529 limits assumed)": "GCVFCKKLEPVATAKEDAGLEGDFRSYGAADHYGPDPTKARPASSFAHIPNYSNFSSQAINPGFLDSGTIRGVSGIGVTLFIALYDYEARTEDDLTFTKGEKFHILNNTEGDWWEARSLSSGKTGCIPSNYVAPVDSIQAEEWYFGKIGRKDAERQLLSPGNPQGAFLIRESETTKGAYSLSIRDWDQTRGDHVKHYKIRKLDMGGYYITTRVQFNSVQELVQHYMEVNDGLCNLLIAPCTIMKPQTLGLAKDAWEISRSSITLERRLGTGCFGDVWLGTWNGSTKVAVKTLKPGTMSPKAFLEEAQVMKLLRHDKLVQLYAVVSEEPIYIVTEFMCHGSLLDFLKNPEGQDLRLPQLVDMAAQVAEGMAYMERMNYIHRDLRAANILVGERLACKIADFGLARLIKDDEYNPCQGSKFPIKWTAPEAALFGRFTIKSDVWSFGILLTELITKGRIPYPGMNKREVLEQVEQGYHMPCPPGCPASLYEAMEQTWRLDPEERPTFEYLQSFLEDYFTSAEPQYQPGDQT", "assay": "Inhibition of N-terminal His6-tagged recombinant human Fgr (2 to end residues) expressed in baculovirus infected Sf21 cells assessed as residual activity at 0.1 uM relative to control"}, "[15]": {"system": "SK-LU-1", "assay": "Antiproliferative activity against human SK-LU-1 cells assessed as inhibition of cell growth incubated for 72 hrs by cell-titer glo assay", "format": "functional, cell-based", "conditions": "SK-LU-1, 72 h"}, "[16]": {"assay": "Tmax in Beagle dog at 5 mg/kg, po by LC-MS analysis", "format": "ADME, organism-based, Canis lupus familiaris", "conditions": "in vivo"}, "[17]": {"system": "SK-BR-3", "assay": "Antiproliferative activity against human SK-BR-3 cells assessed as inhibition of cell growth incubated for 72 hrs by cell-titer glo assay", "format": "functional, cell-based", "conditions": "SK-BR-3, 72 h"}, "[18]": {"system": "HCT-116", "assay": "Antiproliferative activity against human HCT-116 cells assessed as inhibition of cell growth incubated for 72 hrs by cell-titer glo assay", "format": "functional, cell-based", "conditions": "HCT-116, 72 h", "how_it_was_run": "as §2"}, "[19]": {"target": "Tyrosine-protein kinase Lyn (Mus musculus) (UniProt P25911)", "sequence (P25911 whole entry)": "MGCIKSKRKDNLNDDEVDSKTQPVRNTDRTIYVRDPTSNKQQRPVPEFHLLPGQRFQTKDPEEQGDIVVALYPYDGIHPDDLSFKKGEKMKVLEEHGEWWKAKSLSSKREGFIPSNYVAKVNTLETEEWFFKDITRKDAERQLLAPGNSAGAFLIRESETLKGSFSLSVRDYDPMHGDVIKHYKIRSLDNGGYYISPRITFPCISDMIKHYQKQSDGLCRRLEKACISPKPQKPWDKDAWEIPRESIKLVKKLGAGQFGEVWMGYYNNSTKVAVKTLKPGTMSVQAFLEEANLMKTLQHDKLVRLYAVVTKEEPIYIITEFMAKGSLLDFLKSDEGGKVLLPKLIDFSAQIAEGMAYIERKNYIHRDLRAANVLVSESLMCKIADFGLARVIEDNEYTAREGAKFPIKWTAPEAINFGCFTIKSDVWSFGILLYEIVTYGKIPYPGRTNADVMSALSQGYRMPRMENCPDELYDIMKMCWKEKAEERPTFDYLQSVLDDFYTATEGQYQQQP", "assay": "Inhibition of N-terminal his6-tagged recombinant full-length mouse Lyn expressed in baculovirus infected Sf21 cells assessed as residual activity at 1 uM relative to control"}, "[20]": {"target": "Cyclin-dependent kinase 2/cyclin E1 (Homo sapiens, UniProt P24941)", "assay": "Inhibition of CDK2/CycE (unknown origin) in presence of [gamma-33P]ATP", "format": "protein-complex assay"}, "[21]": {"target": "Casein kinase 2 (Homo sapiens, UniProt P67870+P68400+P19784+Q8NEV1)", "assay": "Inhibition of CK2 (unknown origin) at 10 micromol/L in presence of [gamma-33P]ATP relative to control", "format": "protein assay", "conditions": "dose 10.0 µmol/L"}, "[22]": {"system": "RERF-LC-AI", "assay": "Antiproliferative activity against human RERF-LC-AI cells assessed as inhibition of cell growth incubated for 72 hrs by cell-titer glo assay", "format": "functional, cell-based", "how_it_was_run": "as §1"}, "[23]": {"system": "NCI/ADR-RES", "assay": "Antiproliferative activity against human NCI/ADR-RES cells assessed as inhibition of cell growth incubated for 72 hrs by cell-titer glo assay", "format": "functional, cell-based", "how_it_was_run": "as §1"}, "[24]": {"system": "SH-SY5Y", "assay": "Antiproliferative activity against human SH-SY5Y cells assessed as inhibition of cell growth incubated for 72 hrs by cell-titer glo assay", "format": "functional, cell-based"}, "[25]": {"system": "SKM-1", "assay": "Antiproliferative activity against human SKM-1 cells assessed as inhibition of cell growth incubated for 72 hrs by cell-titer glo assay", "format": "functional, cell-based", "conditions": "SKM-1, 72 h"}, "[26]": {"system": "SW48", "assay": "Antiproliferative activity against human SW48 cells assessed as inhibition of cell growth incubated for 72 hrs by cell-titer glo assay", "format": "functional, cell-based", "conditions": "SW48, 72 h"}, "[27]": {"system": "NCI-H460", "assay": "Antiproliferative activity against human NCI-H460 cells assessed as inhibition of cell growth incubated for 72 hrs by cell-titer glo assay", "format": "functional, cell-based", "conditions": "NCI-H460, 72 h", "how_it_was_run": "as §1"}, "[28]": {"target": "MAP kinase-activated protein kinase 2 (Homo sapiens, UniProt P49137)", "sequence (P49137 whole entry)": "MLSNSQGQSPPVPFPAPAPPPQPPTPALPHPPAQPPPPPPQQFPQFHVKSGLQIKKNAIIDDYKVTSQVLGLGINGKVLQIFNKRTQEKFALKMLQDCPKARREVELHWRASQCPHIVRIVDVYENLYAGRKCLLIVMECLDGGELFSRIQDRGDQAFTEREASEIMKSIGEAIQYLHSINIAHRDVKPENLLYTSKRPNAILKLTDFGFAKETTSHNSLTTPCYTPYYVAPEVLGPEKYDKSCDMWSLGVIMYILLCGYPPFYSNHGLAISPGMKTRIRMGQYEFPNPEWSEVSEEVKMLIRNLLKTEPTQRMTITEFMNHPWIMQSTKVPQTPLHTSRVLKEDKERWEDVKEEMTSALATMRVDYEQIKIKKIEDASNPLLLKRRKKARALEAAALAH", "assay": "Inhibition of MAPKAPK2 (unknown origin) in presence of [gamma-33P]ATP"}, "[29]": {"system": "SU-DHL-6", "assay": "Antiproliferative activity against human SU-DHL-6 cells assessed as inhibition of cell growth incubated for 72 hrs by cell-titer glo assay", "format": "functional, cell-based", "conditions": "SU-DHL-6, 72 h"}, "[30]": {"assay": "Antiproliferative activity against human M-07e cells assessed as inhibition of cell growth incubated for 72 hrs by cell-titer glo assay", "format": "functional, cell-based", "how_it_was_run": "as §2"}, "[31]": {"system": "A-375", "assay": "Antiproliferative activity against human A-375 cells assessed as inhibition of cell growth incubated for 72 hrs by cell-titer glo assay", "format": "functional, cell-based", "conditions": "A-375, 72 h", "how_it_was_run": "as §3"}}, "note": "Activity calls are given as the source filed them. The calls are words filed in the database; no cut-off is given here.", "data": [{"smiles": "CN1CCN(c2ccc(OC(F)(F)F)c(Nc3ncc4c(n3)-c3c(c(C(N)=O)nn3CCO)CC4)c2)CC1", "note": "[ONVANSERTIB]", "values": [{"measurement": "IC50", "setting": "[1]", "value": 0.112, "unit": "µM"}, {"measurement": "IC50", "setting": "[2]", "value": 0.015, "unit": "µM"}, {"measurement": "IC50", "setting": "[3]", "value": 1.72, "unit": "µM"}, {"measurement": "Activity", "setting": "[4]", "value": 127, "unit": "%"}, {"measurement": "IC50", "setting": "[5]", "value": 0.019, "unit": "µM"}, {"measurement": "IC50", "setting": "[6]", "value": "> 10", "unit": "µM"}, {"measurement": "Activity", "setting": "[7]", "value": 132, "unit": "%"}, {"measurement": "IC50", "setting": "[8]", "value": 0.191, "unit": "µM"}, {"measurement": "concentration at 240 h", "setting": "[9]", "value": 0.433, "unit": "µM"}, {"measurement": "Activity", "setting": "[10]", "value": 85, "unit": "%"}, {"measurement": "TGI", "setting": "[11]", "value": "Active"}, {"measurement": "Activity", "setting": "[12]", "value": 80, "unit": "%"}, {"measurement": "Activity", "setting": "[13]", "value": 89, "unit": "%"}, {"measurement": "Activity", "setting": "[14]", "value": 93, "unit": "%"}, {"measurement": "IC50", "setting": "[15]", "value": 0.443, "unit": "µM"}, {"measurement": "Tmax", "setting": "[16]", "value": 1.2, "unit": "h"}, {"measurement": "IC50", "setting": "[17]", "value": 0.035, "unit": "µM"}, {"measurement": "IC50", "setting": "[18]", "value": 0.086, "unit": "µM"}, {"measurement": "Activity", "setting": "[19]", "value": 129, "unit": "%"}, {"measurement": "IC50", "setting": "[20]", "value": "> 10", "unit": "µM"}, {"measurement": "inhibition", "setting": "[21]", "value": 89.7, "unit": "%"}, {"measurement": "IC50", "setting": "[22]", "value": 0.09, "unit": "µM"}, {"measurement": "IC50", "setting": "[23]", "value": 1.21, "unit": "µM"}, {"measurement": "IC50", "setting": "[24]", "value": 0.03, "unit": "µM"}, {"measurement": "IC50", "setting": "[25]", "value": 0.06, "unit": "µM"}, {"measurement": "IC50", "setting": "[26]", "value": 0.032, "unit": "µM"}, {"measurement": "IC50", "setting": "[27]", "value": 0.109, "unit": "µM"}, {"measurement": "IC50", "setting": "[28]", "value": "> 10", "unit": "µM"}, {"measurement": "IC50", "setting": "[29]", "value": 0.05, "unit": "µM"}, {"measurement": "IC50", "setting": "[30]", "value": 0.066, "unit": "µM"}, {"measurement": "IC50", "setting": "[31]", "value": 0.04, "unit": "µM"}]}]}
